Measured values published in ChEMBL document CHEMBL5653631, “A Potent and Selective ULK1 Inhibitor Suppresses Autophagy and Sensitizes Cancer Cells to Nutrient Stress” (iScience, 2018).
Blank lines part the entries; values can stand above or below the compound they belong to.

Assays:
[1] = target: T1, Protein kinase C epsilon type (Homo sapiens) (UniProt Q02156); test: Inhibition of human recombinant PKCe at 500 nM in presence of ATP by radiometric assay relative to control
T1 sequence (whole entry): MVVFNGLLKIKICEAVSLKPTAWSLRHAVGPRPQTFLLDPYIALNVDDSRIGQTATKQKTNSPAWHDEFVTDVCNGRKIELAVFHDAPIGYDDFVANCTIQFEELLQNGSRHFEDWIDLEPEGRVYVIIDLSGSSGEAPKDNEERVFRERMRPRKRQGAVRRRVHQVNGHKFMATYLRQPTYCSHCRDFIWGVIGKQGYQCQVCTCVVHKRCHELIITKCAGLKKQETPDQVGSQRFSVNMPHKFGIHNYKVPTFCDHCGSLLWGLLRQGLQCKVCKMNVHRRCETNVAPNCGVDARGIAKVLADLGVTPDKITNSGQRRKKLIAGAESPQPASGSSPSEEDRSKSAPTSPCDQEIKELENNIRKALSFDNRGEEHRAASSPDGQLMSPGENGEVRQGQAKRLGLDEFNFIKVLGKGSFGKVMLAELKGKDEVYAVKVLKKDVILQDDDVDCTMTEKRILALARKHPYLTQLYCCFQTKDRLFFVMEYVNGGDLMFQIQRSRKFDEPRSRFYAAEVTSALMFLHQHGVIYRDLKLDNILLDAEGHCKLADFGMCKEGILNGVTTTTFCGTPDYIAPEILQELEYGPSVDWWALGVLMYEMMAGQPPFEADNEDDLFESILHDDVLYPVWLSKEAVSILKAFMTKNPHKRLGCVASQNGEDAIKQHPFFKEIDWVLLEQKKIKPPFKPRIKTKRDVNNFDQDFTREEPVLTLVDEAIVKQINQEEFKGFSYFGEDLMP

[2] = target: T2, Tyrosine-protein kinase receptor TYRO3 (Homo sapiens) (UniProt Q06418); test: Inhibition of human recombinant TYRO3 at 500 nM in presence of ATP by radiometric assay relative to control
T2 sequence (whole entry): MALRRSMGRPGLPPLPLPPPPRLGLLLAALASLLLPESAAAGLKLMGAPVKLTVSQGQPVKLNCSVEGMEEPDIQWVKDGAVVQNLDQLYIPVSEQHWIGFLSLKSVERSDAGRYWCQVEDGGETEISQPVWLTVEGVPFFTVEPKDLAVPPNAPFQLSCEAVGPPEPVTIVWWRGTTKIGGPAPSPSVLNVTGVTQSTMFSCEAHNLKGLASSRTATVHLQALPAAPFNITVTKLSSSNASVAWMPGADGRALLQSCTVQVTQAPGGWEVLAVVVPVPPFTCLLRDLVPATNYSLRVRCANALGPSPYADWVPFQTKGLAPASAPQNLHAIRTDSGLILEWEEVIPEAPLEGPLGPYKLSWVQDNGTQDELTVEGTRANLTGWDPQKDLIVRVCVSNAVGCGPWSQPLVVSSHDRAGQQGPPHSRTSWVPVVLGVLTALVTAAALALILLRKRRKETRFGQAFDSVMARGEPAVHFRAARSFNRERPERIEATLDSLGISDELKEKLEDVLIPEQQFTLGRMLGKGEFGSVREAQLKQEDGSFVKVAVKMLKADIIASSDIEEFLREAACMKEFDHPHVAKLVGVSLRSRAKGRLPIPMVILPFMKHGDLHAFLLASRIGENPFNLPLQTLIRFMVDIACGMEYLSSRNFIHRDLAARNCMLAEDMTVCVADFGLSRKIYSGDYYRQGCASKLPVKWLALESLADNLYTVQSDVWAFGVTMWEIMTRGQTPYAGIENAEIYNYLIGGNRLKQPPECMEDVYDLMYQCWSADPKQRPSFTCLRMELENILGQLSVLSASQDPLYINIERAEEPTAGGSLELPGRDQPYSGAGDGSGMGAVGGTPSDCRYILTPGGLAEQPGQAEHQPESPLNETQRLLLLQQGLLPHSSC

[3] = target: High affinity nerve growth factor receptor (Homo sapiens) (UniProt P04629); test: Inhibition of human recombinant TRKA at 500 nM related to control ULK1
[4] = target: T3, Serine/threonine-protein kinase BRSK1 (Homo sapiens) (UniProt Q8TDC3); test: Inhibition of human recombinant BRSK1 at 40 nM in presence of ATP by radiometric assay relative to control
T3 sequence (whole entry): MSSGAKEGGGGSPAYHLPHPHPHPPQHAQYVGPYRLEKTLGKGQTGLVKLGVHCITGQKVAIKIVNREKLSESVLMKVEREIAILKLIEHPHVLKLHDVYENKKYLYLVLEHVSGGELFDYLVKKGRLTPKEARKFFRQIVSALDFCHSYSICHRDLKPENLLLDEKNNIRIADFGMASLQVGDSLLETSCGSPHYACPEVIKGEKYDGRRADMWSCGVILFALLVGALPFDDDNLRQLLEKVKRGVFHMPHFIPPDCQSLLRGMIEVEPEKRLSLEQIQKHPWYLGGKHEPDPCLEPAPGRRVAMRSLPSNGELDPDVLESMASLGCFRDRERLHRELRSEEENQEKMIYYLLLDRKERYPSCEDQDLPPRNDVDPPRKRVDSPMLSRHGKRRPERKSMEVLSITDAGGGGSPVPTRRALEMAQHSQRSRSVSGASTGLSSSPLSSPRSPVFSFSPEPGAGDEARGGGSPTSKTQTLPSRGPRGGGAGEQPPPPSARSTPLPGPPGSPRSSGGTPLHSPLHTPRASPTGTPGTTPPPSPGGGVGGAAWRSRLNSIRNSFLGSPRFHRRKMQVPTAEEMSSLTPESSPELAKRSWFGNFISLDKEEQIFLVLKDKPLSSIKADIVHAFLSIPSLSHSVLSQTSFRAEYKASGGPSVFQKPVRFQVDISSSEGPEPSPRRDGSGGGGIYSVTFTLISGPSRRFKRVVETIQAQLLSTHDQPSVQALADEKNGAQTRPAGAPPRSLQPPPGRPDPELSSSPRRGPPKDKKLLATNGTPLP
Method in brief: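 Recombinant human kinase panel (327 kinases) run as radiometric activity assays, each kinase in duplicate at one compound concentration. Activity remaining expressed relative to vehicle control; percent inhibition taken as 100% minus % activity remaining.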

[5] = target: Serine/threonine-protein kinase pim-1 (Homo sapiens) (UniProt P11309); test: Inhibition of human recombinant PIM1 at 40 nM related to control ULK1
[6] = target: Non-receptor tyrosine-protein kinase TYK2 (Homo sapiens) (UniProt P29597); test: Inhibition of human recombinant TYK2 at 15 nM related to control ULK1
[7] = target: TGF-beta receptor type-2 (Homo sapiens) (UniProt P37173); test: Inhibition of human recombinant TGFbR2 at 15 nM related to control ULK1
TGF-beta receptor type-2 (Homo sapiens), sequence (P37173 whole entry): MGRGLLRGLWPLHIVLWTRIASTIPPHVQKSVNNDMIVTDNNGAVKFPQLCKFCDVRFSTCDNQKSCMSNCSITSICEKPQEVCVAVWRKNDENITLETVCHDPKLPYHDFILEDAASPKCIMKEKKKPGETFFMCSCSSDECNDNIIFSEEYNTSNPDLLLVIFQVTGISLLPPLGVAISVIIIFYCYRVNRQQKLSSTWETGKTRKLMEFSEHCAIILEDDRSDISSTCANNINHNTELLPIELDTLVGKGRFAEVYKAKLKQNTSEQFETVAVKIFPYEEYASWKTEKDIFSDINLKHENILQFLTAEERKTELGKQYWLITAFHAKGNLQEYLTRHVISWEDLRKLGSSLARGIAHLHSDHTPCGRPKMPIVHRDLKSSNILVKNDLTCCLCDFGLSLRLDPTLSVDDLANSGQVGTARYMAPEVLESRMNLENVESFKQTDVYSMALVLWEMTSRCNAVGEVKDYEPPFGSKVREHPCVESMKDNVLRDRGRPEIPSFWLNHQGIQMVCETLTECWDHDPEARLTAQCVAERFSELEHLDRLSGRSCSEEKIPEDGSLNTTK

High affinity nerve growth factor receptor (Homo sapiens), sequence (P04629 33-796 limits assumed): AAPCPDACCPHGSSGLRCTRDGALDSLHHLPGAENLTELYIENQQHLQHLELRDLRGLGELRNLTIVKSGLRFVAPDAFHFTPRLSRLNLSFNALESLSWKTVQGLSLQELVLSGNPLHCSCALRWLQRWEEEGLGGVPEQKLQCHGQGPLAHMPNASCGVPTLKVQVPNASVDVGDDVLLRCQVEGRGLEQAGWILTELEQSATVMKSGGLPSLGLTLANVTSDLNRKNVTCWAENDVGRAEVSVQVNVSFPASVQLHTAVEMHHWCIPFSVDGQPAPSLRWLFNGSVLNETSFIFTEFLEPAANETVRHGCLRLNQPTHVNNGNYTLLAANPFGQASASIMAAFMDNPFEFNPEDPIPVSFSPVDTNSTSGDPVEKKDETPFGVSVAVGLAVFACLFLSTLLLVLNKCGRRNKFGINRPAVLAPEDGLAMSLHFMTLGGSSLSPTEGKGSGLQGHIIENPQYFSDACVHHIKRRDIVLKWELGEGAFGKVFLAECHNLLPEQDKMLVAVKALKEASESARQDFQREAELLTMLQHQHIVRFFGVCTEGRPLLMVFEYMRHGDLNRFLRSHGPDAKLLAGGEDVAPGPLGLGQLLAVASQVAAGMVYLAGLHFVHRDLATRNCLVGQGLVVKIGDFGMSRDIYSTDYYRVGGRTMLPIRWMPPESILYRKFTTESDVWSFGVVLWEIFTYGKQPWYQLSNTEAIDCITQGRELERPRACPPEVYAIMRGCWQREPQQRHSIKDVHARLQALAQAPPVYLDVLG
Serine/threonine-protein kinase pim-1 (Homo sapiens), sequence (P11309 whole entry, looked up): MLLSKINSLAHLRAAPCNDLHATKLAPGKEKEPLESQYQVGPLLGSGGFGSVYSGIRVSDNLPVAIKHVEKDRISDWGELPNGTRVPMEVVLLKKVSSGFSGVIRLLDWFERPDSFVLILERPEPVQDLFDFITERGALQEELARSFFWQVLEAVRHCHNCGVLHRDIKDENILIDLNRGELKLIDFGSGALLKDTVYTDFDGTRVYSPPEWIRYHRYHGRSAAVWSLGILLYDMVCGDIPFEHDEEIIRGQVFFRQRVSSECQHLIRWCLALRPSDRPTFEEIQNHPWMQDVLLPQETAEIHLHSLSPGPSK
Non-receptor tyrosine-protein kinase TYK2 (Homo sapiens), sequence (P29597 whole entry): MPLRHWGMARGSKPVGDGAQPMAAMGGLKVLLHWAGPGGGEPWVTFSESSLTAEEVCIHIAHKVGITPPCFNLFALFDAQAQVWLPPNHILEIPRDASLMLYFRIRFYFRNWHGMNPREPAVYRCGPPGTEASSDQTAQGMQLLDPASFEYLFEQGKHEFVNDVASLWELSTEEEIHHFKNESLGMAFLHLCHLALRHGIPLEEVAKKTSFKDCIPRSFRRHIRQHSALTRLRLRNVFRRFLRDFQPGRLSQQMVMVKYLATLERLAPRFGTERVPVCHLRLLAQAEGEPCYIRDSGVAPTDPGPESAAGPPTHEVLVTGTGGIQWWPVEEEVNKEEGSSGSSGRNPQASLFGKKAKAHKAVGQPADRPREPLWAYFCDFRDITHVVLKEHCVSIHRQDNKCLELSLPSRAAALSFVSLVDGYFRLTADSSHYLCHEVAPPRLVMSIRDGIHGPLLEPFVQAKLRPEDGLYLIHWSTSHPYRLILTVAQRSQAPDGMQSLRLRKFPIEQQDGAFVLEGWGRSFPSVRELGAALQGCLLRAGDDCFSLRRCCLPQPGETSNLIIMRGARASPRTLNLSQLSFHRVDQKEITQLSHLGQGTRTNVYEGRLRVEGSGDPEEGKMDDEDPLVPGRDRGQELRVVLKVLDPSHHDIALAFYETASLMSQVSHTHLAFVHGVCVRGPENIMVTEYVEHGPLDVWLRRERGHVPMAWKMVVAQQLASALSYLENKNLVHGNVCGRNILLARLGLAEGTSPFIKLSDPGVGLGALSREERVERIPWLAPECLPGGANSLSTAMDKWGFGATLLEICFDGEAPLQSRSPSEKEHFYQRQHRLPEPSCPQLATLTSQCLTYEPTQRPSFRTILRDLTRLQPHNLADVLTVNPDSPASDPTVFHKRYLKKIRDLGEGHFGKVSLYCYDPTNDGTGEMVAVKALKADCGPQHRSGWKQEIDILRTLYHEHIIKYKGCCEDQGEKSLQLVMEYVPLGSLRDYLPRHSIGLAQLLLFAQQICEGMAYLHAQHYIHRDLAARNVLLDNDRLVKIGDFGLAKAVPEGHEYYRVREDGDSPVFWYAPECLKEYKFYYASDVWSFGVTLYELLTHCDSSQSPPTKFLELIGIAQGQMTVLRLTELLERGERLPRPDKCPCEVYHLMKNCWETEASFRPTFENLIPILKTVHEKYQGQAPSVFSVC

inhibition [1]: 0%
inhibition [2]: 10%
fold change (FC) [3]: 0.7
Structure (SMILES): CNC(=O)c1ccccc1Oc1nc(Nc2cc(OC)c(OC)c(OC)c2)ncc1Br

inhibition [4]: 2%
fold change (FC) [5]: 0.07
Structure (SMILES): O=C(N[C@@H](C1CC1)C(F)(F)F)c1cc(-c2cnn3cc(-c4ccc(F)cc4)cnc23)cs1

fold change (FC) [6]: 0.02
fold change (FC) [7]: 0.48
Structure (SMILES): CC(C)[C@H](NC(=O)c1cc(-c2cnn3cc(-c4ccc(OCCN5CCCCC5)cc4)cnc23)cs1)C(F)(F)F
